Screening results as filed in PubChem BioAssay.
PolyA inhibitor: polyadenylation inhibitors in yeast reporter cells, primary screen, luminescence, S. cerevisiae; hit rate 0.02% among 300,000; activity score, % at 12 µM; S. cerevisiae SKY197-pL101 polyadenylation reporter, beta-gal luminescence; efflux-impaired pdr1/pdr3 knockout yeast; score 100 = 6 SD above DMSO;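 active = lowest replicate activity score at least 50, where 100 means six control SD above control mean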;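 note: yeast exposed to compound for 9 h at 30 °C; higher score means more reporter readthrough which indicates perturbed polyadenylation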
T cruzi inh: inhibitors of intracellular T. cruzi growth, primary screen, luminescence, NIH3T3 host cells. T. cruzi beta-gal in NIH3T3, 90 h. inhibition, % (test concentration not listed). hit rate 1.4% among 300,000;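 active = mean inhibition across valid replicates above about 55%, limit read from the data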;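 note: signal also drops with host cell toxicity which is not excluded here; higher percent means less beta-gal luminescence so fewer parasites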
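compound dosing = single 50 nL compound addition per well in DMSO | material = NIH/3T3 host cells with β-galactosidase reporter T. cruzi | input = 5,000 host fibroblasts per well | timing = ≥90 h infection period, 3 h prior cell attachment | read-out basis = percent inhibition of parasite-derived β-gal signal | detection = GalScreen β-gal luminescence, detergent lysis, 60 min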
CHT inh: inhibitors of human choline transporter CHT; High affinity choline transporter 1 (Homo sapiens), Q9GZV3; CHT-expressing cells, membrane potential dye, choline response; stronger effect = lower value; B-score at 10 µM; hit rate 0.86% among 310,000;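 active = B-score over 3 SD under the library average, and starting fluorescence ratio not unusually high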;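 note: choline stimulus applied at its EC90 after an EC20 pre-addition; B-score computed on integrated fluorescence ratio after choline addition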
Target sequence (Q9GZV3 whole entry, looked up): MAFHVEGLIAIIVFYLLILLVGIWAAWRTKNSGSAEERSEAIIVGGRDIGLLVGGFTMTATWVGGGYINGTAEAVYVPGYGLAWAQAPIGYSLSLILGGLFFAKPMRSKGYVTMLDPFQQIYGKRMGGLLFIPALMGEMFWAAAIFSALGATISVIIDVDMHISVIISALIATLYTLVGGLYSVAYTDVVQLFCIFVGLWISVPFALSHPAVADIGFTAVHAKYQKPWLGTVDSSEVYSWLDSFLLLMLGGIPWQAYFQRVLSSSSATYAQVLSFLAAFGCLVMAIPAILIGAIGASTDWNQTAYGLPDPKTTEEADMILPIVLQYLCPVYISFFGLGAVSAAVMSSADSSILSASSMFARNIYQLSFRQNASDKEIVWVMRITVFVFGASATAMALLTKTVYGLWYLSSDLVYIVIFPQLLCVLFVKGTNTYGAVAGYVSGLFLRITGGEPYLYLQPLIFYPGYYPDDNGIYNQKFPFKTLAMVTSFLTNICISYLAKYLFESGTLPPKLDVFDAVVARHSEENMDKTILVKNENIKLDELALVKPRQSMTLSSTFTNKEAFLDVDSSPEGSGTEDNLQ
CHT allo act: CHT positive allosteric modulators, primary screen, cell-based, membrane potential dye, choline EC20 | CHT-expressing cells; stronger effect = higher value; LV-AA mutant CHT in HEK293 cells | B-score at 10 µM | hit rate 0.49% among 310,000;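 active = initial fluorescence not abnormally high and integrated response B-score, plate-corrected, over 3 SD above library mean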
Each line names hits and unclear results; the compound was inactive in the other large screens. A selection: hits, their analogues and other compounds. The true share with any hit is near 2.6%.

OCCC1CN(Cc2cc3c(cc2Cl)OCO3)CCN1Cc1ccccc1 (stereo not given)	T cruzi inh 59
COc1cccc(/C=N/NC(=O)c2ccccc2)c1OS(=O)(=O)c1ccccc1	none
CN(C)c1ccc(C(CNC(=O)c2cccs2)N(C)C)cc1 (stereo not given)	none
O=C(Nc1nccs1)C1CC(=O)N(c2ccc(F)cc2)C1 (stereo not given)	none
Cc1ccc(C)c(S(=O)(=O)NCc2ccncc2)c1	none
COc1ccc(/C=N/Nc2cc(C)nc(N3CCOCC3)n2)cc1	none
Cc1ccc(N=Nc2ccc(O)c3ncccc23)cc1C	T cruzi inh 66
N/C(=N\OC(=O)N1c2ccccc2Sc2ccccc21)c1ccccc1	T cruzi inh 82
O=C(c1cc(-c2ccncc2)nc2ccc(Cl)cc12)N1CCN(Cc2ccc3c(c2)OCO3)CC1	T cruzi inh 72
Cc1cc[n+](Cc2ccccc2)c(N)c1	none
c1ccc(CCNc2nc(-c3ccncc3)cs2)cc1	T cruzi inh 83
NC(=O)CSc1nnc(-c2ccc(O)cc2)n1Cc1ccco1	none
O=C(COc1ccc(-c2nnco2)cc1)Nc1ccc(C(F)(F)F)cc1	none
COc1c(C)cc(Br)cc1C(=O)Nc1ccccc1N1CCN(C(=O)c2ccccc2)CC1	T cruzi inh 66
CCOc1c2ccc(C(=O)NCc3ccc(C)cc3)cc2nn1CC	none
CCN(CC)CCN(C(=O)c1ccc2c(c1)CCCC2)c1nc2ccc(F)cc2s1	T cruzi inh 55
CCOc1ccc(NC(=O)C2CCN(S(C)(=O)=O)CC2)cc1	none
CS(=O)(=O)c1ccc(Cl)c(NC(=O)CN2C(=O)C3CCCCC3C2=O)c1 (stereo not given)	none
COc1cccc(CNC(=O)CCNC(=O)C2CCN(S(=O)(=O)c3ccccc3)CC2)c1	none
N#CC(CC(=O)c1ccc(F)cc1)c1ccc2c(c1)OCO2 (stereo not given)	none
CN1CCN(C(=O)c2cc(Cl)ccc2Cl)CC1	none
O=[N+]([O-])c1ccc(-[n+]2ccc3ccccc3c2)c([N+](=O)[O-])c1	T cruzi inh 71
Cc1ccc(S(=O)(=O)NC(C)CCc2ccccc2)cc1C(N)=O (stereo not given)	none
O=C(CCl)N=c1sccn1Cc1ccccc1Cl	T cruzi inh 61
Cc1nc2ccc(C(=O)NCc3ccc4c(c3)OCO4)cc2s1	PolyA inhibitor 112
CCOc1c(OC(C)=O)ccc(/C=C2\N=C(SCC)SC2=O)c1[N+](=O)[O-]	CHT inh -5.8
COCC(C)n1c(SCC(=O)Nc2oc(C)c3c(C)n[nH]c(=O)c23)nc2ccccc2c1=O (stereo not given)	none
COc1ccc2nc(NC(=O)CSC(C)C(=O)Nc3cc(C)on3)sc2c1 (stereo not given)	none
Cc1cccc(CCN2CCC(C(=O)c3ccc(NS(C)(=O)=O)cc3)CC2)n1	none
COc1ccc(CCNc2nc(-c3ccncc3)cs2)cc1OC	none
CCc1ccc(OCC(O)CN2CCC(CN3C(=O)c4cccc5cccc(c45)C3=O)CC2)cc1 (stereo not given)	T cruzi inh 56
CC(=O)NCCC(=O)Nc1nc(-c2ccc3ccccc3c2)cs1	T cruzi inh 60 (no result: CHT inh, CHT allo act)
Cc1cccc(C)c1NC(=O)C1CCCN1C(=O)NCc1ccccc1 (stereo not given)	none
CCOc1ccc2c(c1)C(C)=CC(C)(C)N2S(=O)(=O)c1ccc(NC(C)=O)cc1	T cruzi inh 55
Cc1ccccc1OCCn1cnc2cc([N+](=O)[O-])ccc2c1=O	T cruzi inh 60
OC(CN1CCCCC1)Cn1c2ccccc2c2ccccc21 (stereo not given)	none
CC(C)S(=O)(=O)C1=NSC2=NC(=O)/C(=C\c3ccc(OC(=O)c4ccco4)cc3)C(=N)N21	CHT inh -8.2
Cc1cccc(-c2cc3c(N=O)c4ccccc4c-3n[nH]2)c1	T cruzi inh 62
CC(=O)OCCc1c2ccccc2c(CCCN(C)C)c2ccccc12	none
O=C(Nc1ccc(Oc2ncnc3cc(Cl)ccc23)nc1)c1ccc(F)cc1	none (no result: T cruzi inh)
Cc1ccc2c(c1)sc(-c1ccc(N(C)C)cc1)[n+]2C	T cruzi inh 62
COc1ccc(Cl)cc1NC(=S)N(Cc1cccnc1)Cc1ccco1	T cruzi inh 66
CSCCC(=O)N1CCCC(N(C)CCc2ccccc2)C1 (stereo not given)	none
CCC(=O)NC(Nc1sc2c(c1C(=O)OC)CCCC2)(C(F)(F)F)C(F)(F)F	none
CN(C)CCCNc1c2c(nc3cc(-c4cccc(F)c4)nn13)CCC2	T cruzi inh 68
O=C(CCCCCN1C(=O)[C@@H]2Cc3ccccc3CN2C1=O)Nc1ccccc1F	none
Cc1ccc(C)c(N2CCN(C(=O)CCC(=O)N3CCOc4ccc(Cl)cc43)CC2)c1	T cruzi inh 55
CN(C)CCCSc1nc(-c2ccccc2)nc2c1CCC2	T cruzi inh 71
Cc1ccc2c(C(=O)CN3CCSCC3)c(C)[nH]c2c1	none (no result: PolyA inhibitor, T cruzi inh)
COC(=O)N/N=C/c1cc(N=Nc2ccccc2Cl)ccc1O	none
O=C(c1ccc(Cl)cc1)C1CCCN(Cc2cccn2-c2cccnc2)C1 (stereo not given)	T cruzi inh 58
O=C(NCCC(=O)N(CCc1ccccc1)Cc1ccccc1)c1ccc([N+](=O)[O-])cc1	none
O=C(OCCCN=C1NS(=O)(=O)c2ccccc21)c1ccc([N+](=O)[O-])cc1	none
CN(CCOc1ccccc1)CC(=O)Nc1ccc(S(=O)(=O)N2CCCC2)cc1	T cruzi inh 57
COc1ccccc1N1CCN(c2ncc(C(=O)N3CCN(c4cccc(Cl)c4)CC3)c3ccccc23)CC1	T cruzi inh 61
CN(CCCNC(=O)CCCOc1cc(=O)n(C)c2ccccc12)Cc1ccccc1	T cruzi inh 71
COc1ccccc1NC(=O)Nc1nc(CC(=O)NCc2ccc(F)cc2)cs1	none
Cc1ccc(S(=O)(=O)CCC(=O)c2cccc([N+](=O)[O-])c2)cc1	T cruzi inh 58
CCN(CC)CCN(C(=O)CCS(=O)(=O)c1ccccc1)c1nc2cc(C)cc(C)c2s1	T cruzi inh 72
COc1ccc(N(CC(=O)NCCC2=CCCCC2)S(=O)(=O)c2ccc(C)cc2)cc1	T cruzi inh 62
COCCCNCCOc1ccc(C(C)(C)c2ccccc2)cc1	T cruzi inh 61
Cc1cc(N/N=C/c2ccc(Cl)cc2)nc(NCc2ccccc2)n1	T cruzi inh 80
